Sampled rows, rich in hits. Any-hit rate of the full collection: about 2.3%.
TRPC6 inhibitor – inhibitors of mouse TRPC6 channel; HEK293-TRPC6, membrane potential dye, ACh-evoked depolarization; stronger effect = lower value; B-score at 10 µM; 310,000 compounds, 1.1% hits; AID 2553;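 active = B-score under library mean minus 3 SD, initial fluorescence not abnormally high, positive integrated signal ratio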;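 also: B-score derived from integrated fluorescence ratio over the kinetic read; more negative B-score means stronger inhibition of depolarization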
TRPC4 block – inhibitors of mouse TRPC4 channel; Q9QUQ5; HEK293 TRPC4beta/mu-opioid, DAMGO-evoked Fluo4 calcium flux; stronger effect = lower value; B-score at 10 µM; 300,000 compounds, 0.39% hits; AID 2247;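 active = B-score over 3 SD under the library average, no early fluorescence shift, positive overall ratio signal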
Target sequence (Q9QUQ5 whole entry, looked up): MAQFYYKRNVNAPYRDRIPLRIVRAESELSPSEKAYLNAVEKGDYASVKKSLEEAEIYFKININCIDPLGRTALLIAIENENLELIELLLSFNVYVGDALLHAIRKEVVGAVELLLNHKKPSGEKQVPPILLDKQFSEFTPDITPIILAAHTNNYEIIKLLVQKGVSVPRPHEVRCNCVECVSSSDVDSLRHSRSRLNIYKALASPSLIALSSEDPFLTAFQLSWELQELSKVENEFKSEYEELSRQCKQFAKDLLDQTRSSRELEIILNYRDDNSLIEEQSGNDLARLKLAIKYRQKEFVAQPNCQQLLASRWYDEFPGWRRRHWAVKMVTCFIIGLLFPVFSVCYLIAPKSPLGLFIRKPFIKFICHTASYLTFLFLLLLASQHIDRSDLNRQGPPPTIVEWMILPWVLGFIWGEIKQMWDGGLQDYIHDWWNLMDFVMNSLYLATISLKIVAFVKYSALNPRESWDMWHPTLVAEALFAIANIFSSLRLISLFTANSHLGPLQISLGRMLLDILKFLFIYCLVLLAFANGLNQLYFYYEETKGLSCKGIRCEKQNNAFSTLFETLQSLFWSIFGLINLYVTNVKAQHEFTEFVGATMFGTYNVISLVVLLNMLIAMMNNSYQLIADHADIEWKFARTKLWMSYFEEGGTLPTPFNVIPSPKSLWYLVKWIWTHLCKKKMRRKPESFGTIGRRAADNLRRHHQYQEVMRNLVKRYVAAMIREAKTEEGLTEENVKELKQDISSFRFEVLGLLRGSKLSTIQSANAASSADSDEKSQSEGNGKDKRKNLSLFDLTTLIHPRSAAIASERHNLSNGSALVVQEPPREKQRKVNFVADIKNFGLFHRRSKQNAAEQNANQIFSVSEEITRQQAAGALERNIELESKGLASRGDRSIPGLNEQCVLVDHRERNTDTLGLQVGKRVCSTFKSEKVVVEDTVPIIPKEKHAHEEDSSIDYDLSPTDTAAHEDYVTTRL
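Assay system: HEK293 cells with stable TRPC4beta plus mu-opioid receptor expression; Probe or stimulus: DAMGO in two steps, submaximal then maximal; Dosing: single-point compound dosing; Measured by: Fluo4 calcium-dye fluorescence, kinetic read; Read-out basis: B score from integrated Fluo4 fluorescence ratio.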
TRPC4 potent – allosteric potentiators of mouse TRPC4 channel; Q9QUQ5; HEK293 TRPC4beta/mu-opioid, DAMGO EC20, Fluo-4 Ca2+ flux; stronger effect = higher value; B-score at 10 µM; 310,000 compounds, 0.42% hits;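 active = B-score of calcium response area above 5 SD of library B-scores, with initial fluorescence ratio within 5 SD of library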;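 also: B-score of integrated fluorescence ratio over time as area under calcium response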
TRPC6 act – activates the mouse TRPC6 cation channel | Q61143 | HEK293-TRPC6 membrane potential dye fluorescence; stronger effect = higher value | B-score at 10 µM | 310,000 compounds, 0.13% hits;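 active = B-score of the integrated fluorescence ratio above library mean plus 3 SD, and starting fluorescence ratio within library mean plus 5 SD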;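 also: higher score means more depolarization so channel activation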
Yeast superoxide – lowers age-related superoxide in aged yeast cells; 330,000 compounds, 0.18% hits; S. cerevisiae aged cells, superoxide DHE fluorescence; stronger effect = lower value; superoxide response (% of plate mean), % at 10 µM; AID 2690;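 active = superoxide response under a set limit, about three screen SD below normal, cut at about 65% in these data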;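 also: yeast aged for seven days with compound at 30 °C before DHE staining; 100% = average MFI of all compound-treated wells on the plate with controls excluded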
TRPC4 agonist – opens the mouse TRPC4 cation channel; Q9QUQ5; HEK293 TRPC4beta/mu-opioid, Fluo4 calcium fluorescence; stronger effect = higher value; B-score at 10 µM; 310,000 compounds, 0.49% hits; AID 2237;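 active = B-score above 5 SD of library B-scores, and initial fluorescence ratio not above library mean plus 5 SD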;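 also: positive B-score marks a calcium rise read as TRPC4 activation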
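Material: HEK293 stable line with TRPC4beta plus mu-opioid receptor; technique: Fluo4 calcium-sensitive dye fluorescence, kinetic, 1 Hz baseline; timing: Fluo4 dye loading 45 min at room temperature, 110 s recording; controls: assay buffer as low control, maximal DAMGO as high control; read-out: integrated baseline-normalised fluorescence ratio, converted to per-well B score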
TRPC4 sel inh 2 – second selectivity test of TRPC6 inhibitors: effect on mouse TRPC4; HEK293 TRPC4/MOR, membrane potential dye fluorescence; channel activated by saturating DAMGO dose; shares compounds with TRPC6 inhibitor; 920 compounds, 42% hits; inhibition, % at 10 µM; AID 2776;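 active = compounds whose fluorescence signal differed from control wells by over 3 SD, either direction, in both duplicate plates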
TRPC4 spec – mouse TRPC4 off-target activity of TRPC6 inhibitors. shares compounds with TRPC6 inhibitor. HEK293 TRPC4/mu-opioid, membrane potential fluorescence. activity change, negative = inhibition, % at 10 µM. 920 compounds, 61% hits. AID 2777;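 active = rise or fall in signal beyond 3 SD of buffer-only wells in both replicate plates, either sign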;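 also: integrated kinetic ratio of fluorescence range over baseline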
HEK293 MPD ctr 2-1 – second check of TRPC6 inhibitor effects in parental HEK293 cells; shares compounds with TRPC6 inhibitor; parental HEK293 membrane potential dye fluorescence; maximal acetylcholine challenge after compound addition; signal change vs control, % at 10 µM; 920 compounds, 31% hits; AID 2779;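 active = membrane potential signal moving either way by over 3 SD of the maximum-effect control, in both duplicate plates, meaning non-specific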
HEK293 MPD ctr-1 – checks TRPC6 inhibitor effects in parental HEK293 cells. shares compounds with TRPC6 inhibitor. parental HEK293 membrane potential dye fluorescence. membrane potential signal change, % at 10 µM. 920 compounds, 60% hits;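 active = membrane potential signal shifting up or down by more than 3 SD of buffer-only wells, on both duplicate plates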
HEK293 MPD ctr-2 – checks TRPC6 modulator effects in parental HEK293 cells. shares compounds with TRPC6 inhibitor. membrane potential dye fluorescence. membrane potential signal change, % at 10 µM. 2,400 compounds, 51% hits;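 active = membrane potential signal moves up or down beyond 5 SD from buffer-only wells, on both duplicate plates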
HEK293 MPD ctr 2-2 – second check of TRPC6 modulator effects in parental HEK293 cells. 2,400 compounds, 14% hits. membrane potential dye fluorescence; after compound, maximal acetylcholine stimulation. inhibition, % at 10 µM. shares compounds with TRPC6 inhibitor;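 active = membrane potential signal drops by more than 5 SD from the mean control signal, in both duplicate plates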;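 also: plate controls were acetylcholine ECmax control wells for no effect and buffer only wells for full effect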
TRPC4 ctr mod – tests whether TRPC6 modulators also affect mouse TRPC4; shares compounds with TRPC6 inhibitor; HEK293 TRPC4/mu-opioid, membrane potential fluorescence; percent change from control (negative = decrease, positive = increase), % at 10 µM; 2,400 compounds, 69% hits; AID 488927;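 active = membrane potential signal moved up or down beyond 5 SD of buffer control wells, in both duplicate plates, actives on both sides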;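 also: plate controls were assay buffer wells for no effect and DAMGO maximal-effect wells for full effect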
TRPC4 ctr inh 2 – second selectivity test of TRPC6 modulators against mouse TRPC4 | shares compounds with TRPC6 inhibitor | HEK293 TRPC4/mu-opioid, membrane potential dye fluorescence; stimulated with maximal-effect DAMGO | inhibition, % at 10 µM | 2,400 compounds, 55% hits;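 active = drop in membrane potential signal beyond 5 SD of the control wells in both duplicate plates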;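 also: TRPC4 counter screen for TRPC6 hits run under conditions tuned for TRPC6 not TRPC4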
TRPC6 block conf – mouse TRPC6 inhibitor confirmation | shares compounds with TRPC6 inhibitor | HEK293-TRPC6, membrane potential dye, ACh-evoked depolarization | inhibition, % at 10 µM | 3,300 compounds, 43% hits | AID 488960;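 active = fluorescence ratio falls more than 5 SD below the full-stimulation control mean, in both duplicate runs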;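 also: integrated fluorescence ratio of peak minus minimum over baseline after agonist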
TRPC6 act confirm – confirmation of mouse TRPC6 activators; activation, % at 10 µM; HEK293-TRPC6 membrane potential dye fluorescence, FDSS; shares compounds with TRPC6 inhibitor; 2,800 compounds, 11% hits;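 active = ratio signal rise beyond 5 SD above unstimulated control wells' mean, seen in both duplicate runs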;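 also: plate controls were buffer EC0 wells for no effect and acetylcholine ECmax response for full effect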
An asterisk follows results filed as active; i = inactive; . = not tested or not shown.

SMILES	TRPC6 inhibitor	TRPC4 block	TRPC4 potent	TRPC6 act	Yeast superoxide	TRPC4 agonist	TRPC4 sel inh 2	TRPC4 spec	HEK293 MPD ctr 2-1	HEK293 MPD ctr-1	TRPC6 block conf	TRPC6 act confirm	others
Nc1c(-c2ccccc2)cnn1-c1ccccc1	i	i	i	i	94	i	.	.	.	.	.	.
COc1cccc(N2CCN(c3ncccn3)CC2)c1	i	i	i	i	93	i	.	.	.	.	.	.
Nc1nc(N2CCCCC2)nc2ccccc12	-11*	-8*	i	i	106	i	.	.	.	.	70%*	i	HEK293 MPD ctr-2=-212%*;HEK293 MPD ctr 2-2=i;TRPC4 ctr mod=-42%*;TRPC4 ctr inh 2=92%*
Fc1ccc(CSc2nnc(-c3cccs3)o2)cc1	-7.4*	i	i	i	92	i	i	i	i	i	i	i
CCCc1nc(NCc2ccccc2)c(C#N)c2c1CCCC2	i	i	i	i	97	i	.	.	.	.	.	.
COc1cc2c(c(O)c1OC)-c1c(cc(OC)c(OC)c1OC)C[C@@H](C)[C@@H](C)C2	i	i	i	i	103	i	.	.	.	.	.	.
C(#CCN1CCCC1)CC(c1ccccc1)c1ccccc1	-8.6*	i	i	i	95	i	66%*	14%*	i	15%*	i	.
CN(C)c1ccc(N=Nc2cccc3ccoc23)cc1	-5.8*	i	i	i	95	i	.	.	.	.	i	i	HEK293 MPD ctr-2=i;HEK293 MPD ctr 2-2=i;TRPC4 ctr mod=i;TRPC4 ctr inh 2=41%*
O=C(CN1CCN(Cc2ccc(Cl)cc2)C1=O)NCc1cccs1	i	i	i	i	106	i	.	.	.	.	.	.
CCN1CCc2c(C#N)c(NCc3ccccc3)nc(N(CC)CC)c2C1	-7.2*	i	i	i	93	i	66%*	-10%*	i	i	i	i
CN(C)CCNc1cc(-c2ccncc2)nc2ccccc12	-11*	i	15*	i	133	i	.	.	.	.	75%*	i	HEK293 MPD ctr-2=-328%*;HEK293 MPD ctr 2-2=90%*;TRPC4 ctr mod=-81%*;TRPC4 ctr inh 2=78%*
COC(=O)C1CN(C(=O)COc2ccc(Cl)cc2Cl)c2ccccc2O1 (stereo not given)	i	i	i	i	78	i	.	.	.	.	.	.
c1ccc(Nc2nc(NCc3ccco3)c3ccccc3n2)cc1	i	i	i	i	100	i	.	.	.	.	.	.
CCCCN(CC)CCCNC(=O)c1cc2c(=O)n(CC)c3ccccc3c2s1	i	i	i	i	108	i	.	.	.	.	.	.
Cc1ccc(C)c(OCCCC(=O)Nc2nccs2)c1	i	i	i	i	100	i	.	.	.	.	.	.
CCOc1ccc(NC(=O)c2ccc(Br)o2)c([N+](=O)[O-])c1	i	i	i	i	95	i	.	.	.	.	.	.
Clc1ccc(Nc2ccc(-n3ccnc3)nn2)cc1Cl	i	i	i	i	141	i	.	.	.	.	.	.
CCCN1CCCc2cc(CN(CCCN3CCOCC3)C(=O)Nc3ccc(OCC)cc3)ccc21	-5.3*	i	i	i	124	i	.	.	.	.	i	i	HEK293 MPD ctr-2=i;HEK293 MPD ctr 2-2=i;TRPC4 ctr mod=i;TRPC4 ctr inh 2=38%*
COc1ccccc1N1CCN(C2=Nc3cccc4cccc2c34)CC1	-8.7*	i	i	i	88	i	.	.	.	.	60%*	i	HEK293 MPD ctr-2=-214%*;HEK293 MPD ctr 2-2=79%*;TRPC4 ctr mod=-45%*;TRPC4 ctr inh 2=84%*
Cc1ccc2c(c1)c1c3n2CCN=C3CCC1	-5*	i	i	i	102	i	.	.	.	.	i	i	HEK293 MPD ctr-2=-171%*;HEK293 MPD ctr 2-2=i;TRPC4 ctr mod=-28%*;TRPC4 ctr inh 2=49%*
COc1ccc(NC(=O)C2C3C=CC(O3)C2C(=O)NCc2cccnc2)cc1 (stereo not given)	i	i	i	i	98	i	.	.	.	.	.	.
COc1ccc(CC(=O)N/N=C(\C)CC(=O)Nc2cccc(F)c2)cc1	i	i	i	i	103	i	.	.	.	.	.	.
CN(CCOC(=O)C1c2ccccc2Oc2ccccc21)C(C)(C)C	-10*	i	i	i	97	i	i	15%*	24%*	11%*	68%*	.
Cc1ccc(S(=O)(=O)Nc2cccc(C(=O)NC3CCN(Cc4ccccc4)CC3)c2)cc1F	i	i	i	i	74	i	.	.	.	.	.	.
CCN(CC)CCN(C(=O)Cn1nnc(-c2ccc(C)o2)n1)C(C(=O)NC1CCCC1)c1ccc(F)cc1 (stereo not given)	i	i	i	30*	.	i	.	.	.	.	i	192%*	HEK293 MPD ctr-2=343%*;HEK293 MPD ctr 2-2=i;TRPC4 ctr mod=68%*;TRPC4 ctr inh 2=44%*
Cc1cccc(C(=O)N=c2c(C#N)cc3c(=O)n4cccc(C)c4nc3n2Cc2ccco2)c1	-5.1*	i	i	i	108	i	.	.	.	.	i	i	HEK293 MPD ctr-2=124%*;HEK293 MPD ctr 2-2=i;TRPC4 ctr mod=-54%*;TRPC4 ctr inh 2=36%*
CCN(CC)CCNc1nc2cc(OC)c(OC)cc2c2nc(-c3ccccc3)nn12	-12*	i	i	i	103	i	38%*	-33%*	32%*	-384%*	76%*	i
CCOC(=O)c1c(C)cc(C)n2c1nc1ccccc12	-8.1*	i	i	i	96	i	i	-21%*	i	-250%*	i	i

Compound activity deposited in PubChem BioAssay by several laboratories.
